Experimental data published in ChEMBL document CHEMBL3526081 (Drug Metab Dispos, 2011).

How the values were obtained:
Cytochrome P450 2A6 = target: T1, Cytochrome P450 2A6 (Homo sapiens, UniProt P11509); experiment: Drug level in human recombinant CYP2A6 expressed in insect cells coexpressing NADPH-P450 reductase measured per pmol of enzyme treated with 50 uM cinobufagin at 37 degC after 30 mins by UFLC-DAD-ESI-MS analysis; conditions: 0.5 h
T1 sequence (P11509 whole entry): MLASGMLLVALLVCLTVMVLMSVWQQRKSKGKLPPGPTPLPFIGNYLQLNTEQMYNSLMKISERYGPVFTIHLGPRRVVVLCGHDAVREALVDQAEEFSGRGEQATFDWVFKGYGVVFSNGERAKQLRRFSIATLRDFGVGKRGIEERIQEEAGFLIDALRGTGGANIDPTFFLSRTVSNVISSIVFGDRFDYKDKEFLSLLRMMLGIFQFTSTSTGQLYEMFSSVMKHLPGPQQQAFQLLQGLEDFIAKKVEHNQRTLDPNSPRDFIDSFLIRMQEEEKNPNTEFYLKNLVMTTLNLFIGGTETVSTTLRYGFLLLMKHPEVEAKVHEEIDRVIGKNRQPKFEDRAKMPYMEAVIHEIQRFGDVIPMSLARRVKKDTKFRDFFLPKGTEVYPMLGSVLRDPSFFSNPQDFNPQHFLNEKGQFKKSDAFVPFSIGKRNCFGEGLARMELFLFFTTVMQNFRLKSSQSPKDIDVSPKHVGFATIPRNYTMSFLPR

Cytochrome P450 2E1 = Cytochrome P450 2E1 (Homo sapiens, UniProt P05181); experiment: Drug level in human recombinant CYP2E1 expressed in insect cells coexpressing NADPH-P450 reductase measured per pmol of enzyme treated with 50 uM cinobufagin at 37 degC after 30 mins by UFLC-DAD-ESI-MS analysis; conditions: 0.5 h
Liver microsome [1] = experiment: Drug level in human liver microsomes treated with 100 uM cinobufagin at 37 degC after 30 mins by UFLC-ESI-MS analysis in presence of NADPH-generating system; type: ADME; conditions: 0.5 h
Summary of the method: (§1)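 Liver microsomes (0.3 mg protein/ml) incubated with 100 µM substrate at 37°C for 30 min, in 100 mM potassium phosphate pH 7.4 with NADPH-generating system (1 mM NADP+, 10 mM glucose 6-phosphate, 1 unit/ml G6PDH, 4 mM MgCl2). Acetonitrile ≤1% final. Stopped with ice-cold acetonitrile and centrifuged. Metabolites identified by UFLC-ESI-MS and quantified by UFLC-DAD at 294 nm against authentic standard curves.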

Cytochrome P450 1A2 = target: T2, Cytochrome P450 1A2 (Homo sapiens, UniProt P05177); experiment: Drug level in human recombinant CYP1A2 expressed in insect cells coexpressing NADPH-P450 reductase measured per pmol of enzyme treated with 50 uM cinobufagin at 37 degC after 30 mins by UFLC-DAD-ESI-MS analysis; conditions: 0.5 h
T2 sequence (P05177 whole entry): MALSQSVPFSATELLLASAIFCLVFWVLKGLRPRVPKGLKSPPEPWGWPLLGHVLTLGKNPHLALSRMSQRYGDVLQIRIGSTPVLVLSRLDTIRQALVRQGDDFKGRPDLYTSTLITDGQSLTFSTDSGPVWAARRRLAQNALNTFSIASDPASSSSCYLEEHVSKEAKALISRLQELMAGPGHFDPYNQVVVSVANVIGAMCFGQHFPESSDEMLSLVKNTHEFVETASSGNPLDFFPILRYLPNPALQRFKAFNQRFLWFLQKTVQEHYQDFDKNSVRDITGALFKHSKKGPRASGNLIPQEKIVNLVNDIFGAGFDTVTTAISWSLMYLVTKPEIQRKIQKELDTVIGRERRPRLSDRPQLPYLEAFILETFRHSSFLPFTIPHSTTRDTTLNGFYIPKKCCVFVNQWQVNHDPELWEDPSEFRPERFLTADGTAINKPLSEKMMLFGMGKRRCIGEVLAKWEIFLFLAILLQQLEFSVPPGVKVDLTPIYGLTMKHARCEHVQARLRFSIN

[2] = Drug metabolism in Colony-bred Chinese Bama minipig liver microsomes assessed as 1alpha-hydroxylcinobufagin formation at 100 uM at 37 degC after 30 mins by UFLC-ESI-MS analysis in presence of NADPH-generating system; type: ADME, Sus scrofa; conditions: pig, 0.5 h
Summary of the method: as §1

[3] = Drug metabolism in Swiss-Hauschka (ICR) mouse liver microsomes assessed as 1alpha-hydroxylcinobufagin formation at 100 uM at 37 degC after 30 mins by UFLC-ESI-MS analysis in presence of NADPH-generating system; type: ADME; conditions: 0.5 h
Summary of the method: as §1

Liver microsome [4] = experiment: Drug metabolism in human liver microsomes assessed as 5beta-hydroxylcinobufagin formation at 100 uM at 37 degC after 30 mins […] in presence of 10 uM sulfaphenazole CYP2C9 inhibitor; type: ADME; conditions: 0.5 h
[5] = Drug metabolism in Swiss-Hauschka (ICR) mouse liver microsomes assessed as 1alpha-hydroxylcinobufagin formation at 100 uM at 37 degC after 30 mins by UFLC-ESI-MS analysis in presence of 1 uM ketoconazole CYP3A4 inhibitor; type: ADME; conditions: 0.5 h
Summary of the method: (§2)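 Chemical inhibition: selective P450 inhibitors (furafylline, sulfaphenazole, ketoconazole) added to liver microsome incubations in 100 mM potassium phosphate pH 7.4 with NADPH-generating system at 37°C. Hydroxylated metabolite formation quantified by UFLC at 294 nm against standards. Mean ± S.D. of three experiments in duplicate.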

[6] = Ratio of Vmax/Km in Colony-bred Chinese Bama minipig liver microsomes assessed as 5beta-hydroxylcinobufaginn formation at 100 uM […] by UFLC-ESI-MS analysis; type: ADME, Sus scrofa; conditions: pig, 0.5 h
[7] = Drug metabolism in cynomolgus monkey liver microsomes assessed as 1alpha-hydroxylcinobufagin formation per mg of protein at 100 uM at 37 degC after 30 mins by UFLC-ESI-MS analysis; type: ADME, Macaca fascicularis; conditions: 0.5 h
Summary of the method: as §1

[8] = Drug metabolism in Colony-bred Chinese Bama minipig liver microsomes assessed as 5beta-hydroxylcinobufagin formation at 100 uM at 37 degC after 30 mins by UFLC-ESI-MS analysis in presence of NADPH-generating system; type: ADME, Sus scrofa; conditions: pig, 0.5 h
Summary of the method: as §1

[9] = Drug metabolism in Colony-bred Chinese Bama minipig liver microsomes assessed as 1alpha-hydroxylcinobufagin formation at 100 uM at 37 degC after 30 mins by UFLC-ESI-MS analysis; type: ADME, Sus scrofa; conditions: pig, 0.5 h, read-out: Km(app)
Summary of the method: as §1

[10] = Drug metabolism in Swiss-Hauschka (ICR) mouse liver microsomes assessed as dihydroxylcinobufagin formation at 100 uM at 37 degC after 30 mins by UFLC-ESI-MS analysis in presence of NADPH-generating system; type: ADME; conditions: 0.5 h
Summary of the method: as §1

[11] = Drug metabolism in Colony-bred Chinese Bama minipig liver microsomes assessed as 1alpha-hydroxylcinobufagin formation per mg of protein at 100 uM at 37 degC after 30 mins by UFLC-ESI-MS analysis; type: ADME, Sus scrofa; conditions: pig, 0.5 h
Summary of the method: as §1

[12] = Drug metabolism in Colony-bred Chinese Bama minipig liver microsomes assessed as 1alpha-hydroxylcinobufagin formation at 100 uM at 37 degC after 30 mins by UFLC-ESI-MS analysis in presence of 10 uM sulfaphenazole CYP2C9 inhibitor; type: ADME, Sus scrofa; conditions: pig, 0.5 h
Summary of the method: as §2

Liver microsome [13] = experiment: Drug metabolism in beagle dog liver microsomes assessed as 5beta-hydroxylcinobufaginn formation at 100 uM at 37 degC after 30 mins by UFLC-ESI-MS analysis; type: ADME, Canis lupus familiaris; conditions: 0.5 h, read-out: Km(app)
Summary of the method: as §1

Sequence of Cytochrome P450 2E1 (P05181 whole entry): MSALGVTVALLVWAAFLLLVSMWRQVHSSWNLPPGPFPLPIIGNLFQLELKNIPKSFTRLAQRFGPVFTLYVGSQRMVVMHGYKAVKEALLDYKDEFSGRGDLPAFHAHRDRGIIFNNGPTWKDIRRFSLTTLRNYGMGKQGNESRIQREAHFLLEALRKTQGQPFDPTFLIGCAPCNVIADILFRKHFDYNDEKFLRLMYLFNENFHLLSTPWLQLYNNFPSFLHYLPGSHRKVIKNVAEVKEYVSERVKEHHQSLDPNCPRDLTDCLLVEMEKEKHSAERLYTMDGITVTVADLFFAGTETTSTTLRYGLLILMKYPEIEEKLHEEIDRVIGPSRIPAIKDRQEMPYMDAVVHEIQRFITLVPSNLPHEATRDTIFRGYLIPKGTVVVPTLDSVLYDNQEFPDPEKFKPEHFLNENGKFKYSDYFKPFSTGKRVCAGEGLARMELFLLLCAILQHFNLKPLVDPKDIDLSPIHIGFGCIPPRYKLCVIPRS

SMILES | Drug metabolism (Cytochrome P450 2A6) | Drug metabolism (Cytochrome P450 2E1) | Drug metabolism (Liver microsome [1]) | Drug metabolism (Cytochrome P450 1A2) | Drug metabolism [2] | Drug metabolism [3] | Drug metabolism (Liver microsome [4]) | Drug metabolism [5] | Vmax/Km [6] | Vmax [7] | Drug metabolism [8] | Km [9] | Drug metabolism [10] | Vmax [11] | Drug metabolism [12] | Km (Liver microsome [13])
CC(=O)O[C@H]1[C@H]2O[C@]23[C@@H]2CC[C@@H]4C[C@@H](O)C[C@H](O)[C@]4(C)[C@H]2CC[C@]3(C)[C@H]1c1ccc(=O)oc1 | < 0.01 pmol/min | < 0.01 pmol/min | metabolite_detected | < 0.01 pmol/min | – | – | – | – | – | – | – | – | – | – | – | –
CC(=O)O[C@H]1[C@H]2O[C@]23[C@@H]2CC[C@@H]4C[C@@H](O)CC[C@]4(C)[C@H]2CC[C@]3(C)[C@H]1c1ccc(=O)oc1 [CINOBUFAGIN] | – | – | – | – | metabolite_detected | metabolite_detected | metabolite_detected | metabolite_not_detected | 54.6 µL/min/mg | 2.12 nmol/min/mg | metabolite_detected | 17.2 µM | metabolite_detected | 0.25 nmol/min/mg | metabolite_detected | 3.4 µM
CC(=O)O[C@H]1[C@H]2O[C@]23[C@@H]2CC[C@]4(O)C[C@@H](O)CC[C@]4(C)[C@H]2CC[C@]3(C)[C@H]1c1ccc(=O)oc1 [CINOBUFOTALIN] | < 0.01 pmol/min | < 0.01 pmol/min | metabolite_detected | < 0.01 pmol/min | – | – | – | – | – | – | – | – | – | – | – | –
